{"data": "Results gathered from unrelated publications", "note": "Lines come from different studies, so protocols differ."}
{"SMILES": "COC(=O)c1cc(-c2cccc(NC(=S)Nc3ccccc3Cl)c2)on1", "tested on": "Klebsiella pneumoniae", "test": "microbial growth, broth dilution", "test system": "BAA1705", "measurement": "MIC", "result": "> 64 µg/mL"}
{"SMILES": "COc1ccc(C=CC(=O)c2ccc(-c3ccccc3)cc2)cc1OC", "tested on": "Mycobacterium tuberculosis variant bovis BCG", "test": "microbial growth", "test system": "BCG", "setting": "7 days", "measurement": "MIC", "result": "100 µg/mL"}
{"SMILES": "COc1c2c(cc3c1OCO3)[C@]13C=C[C@H](OC)C[C@@H]1[N@](C2)C[C@H]3OC(=O)c1ccc2ccccc2c1", "tested on": "A2780", "test": "cell growth or viability, WST-1", "measurement": "IC50", "result": "> 10 µM"}
{"SMILES": "CCCCCCCCCCCCCCCCCCCCc1cc(O)cc(O)c1", "tested on": "Streptococcus pneumoniae", "test": "microbial growth", "measurement": "IC50", "result": "> 200 µM"}
{"SMILES": "O=C(N/N=C1\\C(=O)N(Cc2ccccc2)c2ccc(Br)cc21)c1cc2ccccc2[nH]1", "tested on": "HT-29", "test": "cell growth or viability", "setting": "30 µM", "measurement": "inhibition", "result": "94.7%"}
{"SMILES": "CC(C)C(C)CCCCCCCCCCCc1cc(O)cc(O)c1 (stereo not drawn)", "tested on": "Streptococcus pneumoniae", "test": "microbial growth", "measurement": "IC50", "result": "47.5 µM"}
{"SMILES": "O=C(N/N=C1\\C(=O)N(Cc2ccc(Cl)cc2)c2ccccc21)c1cc2ccccc2[nH]1", "tested on": "HT-29", "test": "cell growth or viability", "setting": "30 µM", "measurement": "inhibition", "result": "93.7%"}
{"SMILES": "CCOC(=O)c1cc(-c2cccc(NC(=O)Nc3ccc(Cl)c(Cl)c3)c2)on1", "tested on": "Klebsiella pneumoniae", "test": "microbial growth, broth dilution", "test system": "BAA1705", "measurement": "MIC", "result": "> 64 µg/mL"}
{"SMILES": "O=C(N/N=C1\\C(=O)N(Cc2ccccc2)c2ccc(F)cc21)c1cc2ccccc2[nH]1", "tested on": "HT-29", "test": "cell growth or viability", "measurement": "IC50", "result": "3.5 µM"}
{"SMILES": "CCC1(c2ccc(N)cc2)CCC(=O)NC1=O (stereo not drawn)", "tested on": "A2780", "test": "cell growth or viability, CCK-8", "setting": "48 h", "measurement": "IC50", "result": "> 50 µM"}
{"SMILES": "CC(C)CCCCCCCCCCCCc1cc(O)cc(O)c1", "tested on": "Klebsiella pneumoniae", "test": "microbial growth", "test system": "ATCC29665", "measurement": "IC50", "result": "> 200 µM"}
{"SMILES": "O=C(N/N=C1\\C(=O)N(Cc2ccccc2)c2ccc(Cl)cc21)c1cc2ccccc2[nH]1", "tested on": "HT-29", "test": "cell growth or viability", "setting": "30 µM", "measurement": "inhibition", "result": "94.3%"}
{"SMILES": "COC(=O)c1cc(-c2cccc(NC(=O)Nc3ccc(C(F)(F)F)cc3)c2)on1", "tested on": "Klebsiella pneumoniae", "test": "microbial growth, broth dilution", "test system": "BAA1705", "measurement": "MIC", "result": "> 64 µg/mL"}
{"SMILES": "N#CCc1c[nH]c2ccccc12", "tested on": "Cryptosporidium parvum", "test": "parasite growth", "test system": "HCT-8", "setting": "24 h, intracellular", "measurement": "EC50", "result": "546 µM"}
{"SMILES": "COC(=O)c1cc(-c2cccc(NC(=O)Nc3ccc(C)c(Cl)c3)c2)on1", "tested on": "Klebsiella pneumoniae", "test": "microbial growth, broth dilution", "test system": "BAA1705", "measurement": "MIC", "result": "> 64 µg/mL"}
{"SMILES": "C1CCNCC1", "tested on": "Cryptosporidium parvum", "test": "parasite growth, imaging", "test system": "HCT-8", "setting": "1 mM, 24 h, intracellular", "measurement": "activity vs control", "result": "104%"}
{"SMILES": "O=C(N/N=C1\\C(=O)N(Cc2ccccc2)c2ccccc21)c1cc2ccccc2[nH]1", "tested on": "HT-29", "test": "cell growth or viability", "measurement": "IC50", "result": "6.19 µM"}
{"SMILES": "COC(=O)c1cc(-c2cccc(NC(=O)Nc3ccc(Cl)cc3Cl)c2)on1", "tested on": "Klebsiella pneumoniae", "test": "microbial growth, broth dilution", "test system": "BAA1705", "measurement": "MIC", "result": "> 64 µg/mL"}
{"SMILES": "Cc1ccc(CN2C(=O)/C(=N\\NC(=O)c3cc4ccccc4[nH]3)c3ccccc32)cc1", "tested on": "HT-29", "test": "cell growth or viability", "setting": "30 µM", "measurement": "inhibition", "result": "91.1%"}
{"SMILES": "Cc1cccc(-n2ncc(Cl)c(Cl)c2=O)c1", "tested on": "NCI-H1650", "test": "cell growth or viability, resazurin", "setting": "96 h", "measurement": "IC50", "result": "1.24 µM"}
{"SMILES": "COC(=O)c1cc(-c2cccc(NC(=O)Nc3c(C)cccc3C)c2)on1", "tested on": "Klebsiella pneumoniae", "test": "microbial growth, broth dilution", "test system": "BAA1705", "measurement": "MIC", "result": "> 64 µg/mL"}
{"SMILES": "N#Cc1ccc(CN2C(=O)/C(=N\\NC(=O)c3cc4ccccc4[nH]3)c3ccccc32)cc1", "tested on": "HT-29", "test": "cell growth or viability", "setting": "30 µM", "measurement": "inhibition", "result": "81.6%"}
{"SMILES": "CC(C)CCCCCCCCCCCCCCc1cc(O)cc(O)c1", "tested on": "Streptococcus pneumoniae", "test": "microbial growth", "measurement": "IC50", "result": "46.3 µM"}
{"SMILES": "COC(=O)c1cc(-c2cccc(NC(=S)Nc3cc(C(F)(F)F)cc(C(F)(F)F)c3)c2)on1", "tested on": "Klebsiella pneumoniae", "test": "microbial growth, broth dilution", "test system": "BAA1705", "measurement": "MIC", "result": "> 64 µg/mL"}
